Bioassay records from PubChem.
TAAR1 antag: human TAAR1 antagonists, primary screen, Fluo-8 calcium fluorescence, CHO RD-HGA16 cells; Trace amine-associated receptor 1 (Homo sapiens), Q96RJ0; antagonist; inhibition, % at 3 µM; actives 1.5% (n = 360,000); AID 624466, 2012;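 active = inhibition above a per-plate cutoff, the mean inhibition of test compounds on that plate plus 3 SD, cut at about 49% in these data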
Target sequence (Q96RJ0 whole entry, looked up): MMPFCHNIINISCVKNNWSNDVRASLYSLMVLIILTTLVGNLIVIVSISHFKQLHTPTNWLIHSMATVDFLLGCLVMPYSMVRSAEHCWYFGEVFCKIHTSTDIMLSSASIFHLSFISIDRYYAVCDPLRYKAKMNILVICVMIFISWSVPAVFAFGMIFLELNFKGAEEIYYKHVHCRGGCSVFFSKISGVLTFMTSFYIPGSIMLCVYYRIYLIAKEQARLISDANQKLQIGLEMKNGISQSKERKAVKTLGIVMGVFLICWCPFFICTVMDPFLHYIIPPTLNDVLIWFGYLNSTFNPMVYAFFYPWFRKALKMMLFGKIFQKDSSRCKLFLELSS
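Material: RD-HGA16 CHO cells with stable hTAAR1 and Gα16; Dosing: single nominal final test compound concentration of 3 µM; Schedule: seeding 17-24 h prior, 75-min 37 °C, 30-min RT dye loading; Detection: kinetic Fluo-8 calcium fluorescence measurement; Measure: % inhibition from peak post-agonist over basal fluorescence ratio; Benchmarks: vehicle and agonist controls.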
V1aR counter: agonists of human V1a receptor, primary screen, counter-screen for OXTR agonist project, fluorescence, CHO-V1R cells; Vasopressin V1a receptor (Homo sapiens), P37288; Fluo-8 calcium fluorescence, agonist mode; 0% DMSO, 100% 3 nM vasopressin; activation, % at 3 µM; actives 0.25% (n = 320,000);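 active = activation above the mean activation of all tested compounds plus 3 SD, per screening run, cut at about 20% in these data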;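 also: signal is peak over basal fluorescence ratio across a 100 second FLIPR read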
OXTR potentiator: human OXTR potentiators, primary screen, fluorescence, CHO-OTR cells, Fluo-8 calcium | Oxytocin receptor (Homo sapiens), P30559 | actives 0.061% (n = 320,000) | Fluo-8 calcium fluorescence, potentiator mode; 0% = oxytocin EC15, 100% = EC100 | activation, % at 3 µM;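 active = activation above that plate's cutoff, the mean activation of tested compounds plus 3 SD, cut at about 6.6% in these data, passing the limit was not always enough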
Target sequence (P30559 whole entry, looked up): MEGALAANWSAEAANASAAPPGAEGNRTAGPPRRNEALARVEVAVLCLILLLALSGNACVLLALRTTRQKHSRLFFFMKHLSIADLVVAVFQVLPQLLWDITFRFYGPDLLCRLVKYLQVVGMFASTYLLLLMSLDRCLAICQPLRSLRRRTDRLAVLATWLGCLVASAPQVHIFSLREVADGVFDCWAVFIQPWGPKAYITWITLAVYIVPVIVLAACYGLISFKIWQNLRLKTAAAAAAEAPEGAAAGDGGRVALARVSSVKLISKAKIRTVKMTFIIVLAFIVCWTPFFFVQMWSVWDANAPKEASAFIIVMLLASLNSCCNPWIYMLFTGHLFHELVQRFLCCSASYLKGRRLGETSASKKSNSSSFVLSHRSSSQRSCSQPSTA
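Measured by – Fluo-8 calcium dye fluorescence · Test system – human OTR in CHO cells · Dosing – one concentration, 3.0 µM compound · Controls – EC15 oxytocin alone as 0%, 75 nM oxytocin as 100% · Evaluation – normalized max/min fluorescence ratio, % activation · Timing – 6 min pre-incubation, 100 s read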
TAAR1 agonist: human TAAR1 agonists, primary screen, Fluo-8 calcium fluorescence, CHO RD-HGA16 cells; Trace amine-associated receptor 1 (Homo sapiens), Q96RJ0; vehicle wells 0%, saturating PEA agonist 100%; activation, % at 3 µM; actives 0.99% (n = 360,000); AID 624467, 2012;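 active = activation above the mean activation of all test compounds in the run plus 3 SD, cut at about 38% in these data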
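Test system: RD-HGA16 (CHO) cells co-expressing Gα16 and hTAAR1; dosing: one-point dosing at 3 µM (nominal); timing: 17-24 h seeding, 75 min 37 °C dye, 30 min RT; signal: kinetic Fluo-8 calcium fluorescence; read-out basis: % activation relative to PEA EC100 response; controls: DMSO and PEA EC100; replicates: n 1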
OXTR agonist: human OXTR agonists, primary screen, fluorescence, CHO-OTR cells, Fluo-8 calcium; Oxytocin receptor (Homo sapiens), P30559; Fluo-8 calcium fluorescence; normalized: DMSO 0%, oxytocin 100%; activation, % at 3 µM; actives 0.32% (n = 320,000); AID 2435, 2010;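 active = activation above the mean of all tested compounds plus 3 SD, cutoff set per screening run, cut at about 20% in these data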;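 also: peak over basal fluorescence ratio from a 100 s FLIPR kinetic read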
OXTR ag confirm: human OXTR agonists, confirmation, fluorescence, CHO-OTR cells, triplicate. activation, % at 3 µM. actives 20% (n = 390). Fluo-8 calcium fluorescence, agonist. shares compounds with OXTR agonist;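 active = mean activation above about 20% derived from the earlier single-dose screen, limit read from the data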;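 also: peak over minimum fluorescence ratio per well during a 100 second FLIPR read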
V1aR counter 3x: V1a receptor agonists, calcium signal, counter-screen for OXTR agonist project, triplicate, fluorescence, CHO-V1R cells; activation, % at 3 µM; Fluo-8 calcium fluorescence; shares compounds with OXTR agonist; AID 434991, 2010; actives 10% (n = 390);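 active = mean activation over triplicate exceeds the hit threshold set in the earlier primary screen, cut at about 20% in these data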;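 also: peak over basal fluorescence ratio within a 100 second read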
TAAR1 ag conf: human TAAR1 agonists, retest of hits, confirmation, Fluo-8 calcium fluorescence, CHO RD-HGA16 cells. scaled: DMSO 0%, maximal phenethylamine 100%. activation, % at 3 µM. shares compounds with TAAR1 agonist. actives 82% (n = 2,400);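 active = activation above a cutoff set at the run's mean compound activation plus 3 SD, cut at about 39% in these data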
Ga16 ag counter: nonselective calcium mobilization agonists, CHO-Ga16 cells, counter-screen for hTAAR1 agonist project, cell-based, fluorescence, CHO-Ga16 parental line; shares compounds with TAAR1 agonist; activation, % at 3 µM; Fluo-8 calcium fluorescence; normalized to maximal ATP response, DMSO zero; actives 50% (n = 2,400);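 active = activation above the run cutoff, the mean activation over all tested wells plus 3 SD, cut at about 12% in these data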
TAAR1 desens: TAAR1 desensitization by agonist hits, confirmation, counter-screen for TAAR1 agonist project, cell-based, fluorescence, tachyphylaxis. CHO RD-HGA16 hTAAR1, Fluo-8 calcium, beta-PEA response inhibition. shares compounds with TAAR1 agonist. actives 46% (n = 2,400). inhibition, % at 3 µM;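 active = inhibition above the run cutoff, the mean inhibition of all test compounds plus 3 SD, cut at about 49% in these data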;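 also: beta-PEA stimulus applied at its EC80; loss of beta-PEA calcium signal after compound pretreatment read as receptor desensitization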
Ga16 nonsel ant: inhibition of ATP-evoked calcium response in CHO-Ga16 cells, counter-screen for TAAR1 agonist project, cell-based, fluorescence | CHO-Ga16 ATP-induced calcium, Fluo-8 fluorescence | inhibition, % at 3 µM | actives 39% (n = 2,400) | shares compounds with TAAR1 agonist;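 active = inhibition above the plate's mean compound inhibition plus 3 SD, computed per plate, cut at about 22% in these data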
Hits are given with their value; . = inactive; / = not tested or not shown. Sampled rows, rich in hits. Any-hit rate of the full collection: about 2.3%.

SMILES | TAAR1 antag | V1aR counter | OXTR potentiator | TAAR1 agonist | OXTR agonist | OXTR ag confirm | V1aR counter 3x | TAAR1 ag conf | Ga16 ag counter | TAAR1 desens | Ga16 nonsel ant
CC(C)(C)CC(C)(C)NCC(O)COc1ccc2c(c1)CCC2 (stereo not drawn) | . | . | . | 56 | 21 | . | . | . | 12 | . | .
O=C(NCc1ccccc1)N1CCN(c2ccc(F)cc2)CC1 | . | . | . | . | . | / | / | / | / | / | /
Nc1[nH]c(C(=O)c2ccc(Br)cc2)c(-c2ccncc2)c1C(=O)NCCc1c[nH]c2ccccc12 | . | / | / | . | / | / | / | / | / | / | /
Cc1nc2c(c(=O)c3ccccc3n2C)c(=O)n1C1CCCCCC1 | . | . | . | 50 | 20 | . | . | 56 | 51 | . | .
Cc1ccccc1Cn1nnc(C(=O)Nc2cccc(C)c2C)c1N | . | . | . | 66 | 22 | 22 | . | 79 | 31 | . | .
CC(Sc1ccc(Cl)cc1)C(=O)Nc1ccc(S(=O)(=O)N2CCOCC2)cc1 (stereo not drawn) | 50 | . | . | 92 | 29 | 21 | . | 90 | 48 | 73 | 39
CC(C)=N/N=C(\N)SCc1ccccc1 | / | . | . | / | . | / | / | / | . | / | .
COc1ccc(C(CCN2CCCC(C)C2)c2c(OC)cc(OC)c3c(-c4ccccc4)cc(=O)oc23)cc1 (stereo not drawn) | . | . | . | 56 | 22 | . | . | 47 | 37 | . | 42
COC(=O)c1ccc2c(=O)[nH]c(COC(=O)c3[nH]c(C)c(C(C)=O)c3C)nc2c1 | . | . | . | . | . | / | / | / | / | / | /
COC(=O)c1sc(NC(=S)NC(=O)c2ccccc2C)nc1C | . | . | . | 43 | 28 | 33 | 39 | 83 | 54 | 61 | 34
CCC(C)(C)c1ccc(OCCCC[n+]2ccc(C)cc2)c(C(C)(C)CC)c1 | . | . | . | . | . | / | / | / | / | / | /
Cc1cccc(OCCCC(=O)NNC(=O)c2ccccn2)c1 | . | . | . | . | . | / | / | / | / | / | /
CCn1c(=O)c(C(=O)Nc2ncccc2C)c(O)c2ccccc21 | . | . | . | 59 | 32 | . | 33 | . | 12 | . | .
CC(=O)c1c(C)[nH]c(C(=O)CN2C(=O)NC(C)(c3ccc(C)cc3)C2=O)c1C (stereo not drawn) | . | . | . | 85 | 20 | 26 | . | 113 | 56 | 60 | 36
Cc1cccc(CCN2C(Nc3ccccc3)=NC[C@@H]2CC(C)C)c1 | 107 | . | . | 127 | 21 | . | 21 | 111 | 87 | 102 | 80
CC(C)Oc1ccc(CNC(=O)CCC(=O)N2CCSc3ccccc32)cc1 | . | . | . | . | . | / | / | / | / | / | /
Cc1ccc(C(=O)NC(=S)NNC(=O)c2ccccc2O)cc1 | . | . | . | 114 | 22 | 35 | 30 | 127 | 97 | 77 | 45
COc1ccc(CNCCC(c2ccccc2)c2ccc3c(c2)OCO3)cc1 (stereo not drawn) | . | . | . | 60 | 22 | . | . | 58 | 30 | 62 | 37
CC(=O)c1sc2nc(-c3cccs3)cc(C(F)(F)F)c2c1N | 64 | . | . | 72 | 27 | 40 | 52 | 65 | 84 | 64 | 70
Cc1cc[n+](CC(=O)Nc2cccc(C)c2)cc1 | . | . | . | . | . | / | / | / | / | / | /
Cc1cc(C(c2ccc(O)cc2)c2cc(C)c(O)cc2C)c(C)cc1O | 85 | . | . | 113 | 41 | 40 | 26 | 131 | 77 | 78 | 41
CC(C)(CNC(=O)c1ccc(S(=O)(=O)Nc2ccc(Cl)cc2)cc1)N1CCOCC1 | . | . | . | 65 | 21 | . | . | 45 | 19 | . | 23
Cc1nc(CSc2ccc(Br)cc2)cs1 | . | . | . | . | . | / | / | / | / | / | /
CN1CCN(c2nc(-c3ccccc3)nc(-c3ccccc3)c2C#N)CC1 | . | . | . | . | . | / | / | / | / | / | /
COc1ccc(C2SCCN2C(=S)Nc2cccc(Cl)c2)cc1 (stereo not drawn) | 80 | . | . | 82 | 23 | 30 | . | 70 | 40 | 68 | 51
SMILES | TAAR1 antag | V1aR counter | OXTR potentiator | TAAR1 agonist | OXTR agonist | OXTR ag confirm | V1aR counter 3x | TAAR1 ag conf | Ga16 ag counter | TAAR1 desens | Ga16 nonsel ant
Cc1ccc(C(=O)Oc2cc(N)n(S(=O)(=O)c3ccc(F)cc3)n2)cc1 | . | . | . | . | . | / | / | / | / | / | /
CCCn1c(N)cc(=O)n(C)c1=O | . | . | . | . | . | / | / | / | / | / | /
Cc1cc(/C=C(\C#N)C(N)=O)c(C)n1-c1ccc(N2CCOCC2)c([N+](=O)[O-])c1 | . | . | . | 91 | 23 | . | . | 114 | 53 | 73 | 29
O=C(NNC(=O)c1ccncc1)Nc1cccc(C(F)(F)F)c1 | . | / | / | . | / | / | / | / | / | / | /
Cc1cc(C)nc(/N=C(\N)Nc2ccc(CC(=O)OC(C)C)cc2)n1 | 101 | . | . | 109 | 26 | . | . | 120 | 85 | 106 | 97
CCC(=O)Nc1cccc(NC(=O)CSc2nnnn2Cc2ccccc2)c1 | . | . | . | . | . | / | / | / | / | / | /
